From ChEMBL document CHEMBL1150063, “Synergistic effect of flavones and flavonols against herpes simplex virus type 1 in cell culture. Comparison with the antiviral activity of propolis” (J Nat Prod, 1992)
≈ marks a conversion by molar mass, not a printed value.

How the values were obtained:
[1] = system: Human alphaherpesvirus 1; test: Antiviral activity against HSV1 in african green monkey Vero cells assessed as log reduction of virus titer at 72.5 ug/ml; type: functional
Outline: (§1)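 Vero (ATCC CCL81) monolayers, confluent and 1 day old, in microtiter plates. Compound was diluted from DMSO stock into MEM and added just before infection with HSV-1 strain H 29 S at 100 TCID50/well. Each drug was tested in sextuplicate at 37° for 72 h. Wells were freeze-thawed 3 times, pooled and clarified, then titrated by limit dilution (CPE, TCID50/ml). Activity is the log10 titer reduction versus untreated controls.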

[2] = system: Human alphaherpesvirus 1; test: Antiviral activity against HSV1 in african green monkey Vero cells assessed as log reduction of virus titer at 48.3 ug/ml; type: functional; outline: as §1
[3] = system: Human alphaherpesvirus 1; test: Antiviral activity against HSV1 in african green monkey Vero cells assessed as log reduction of virus titer at 5 ug/ml; type: functional; outline: as §1
[4] = system: Human alphaherpesvirus 1; test: Antiviral activity against HSV1 in african green monkey Vero cells assessed as log reduction of virus titer at 60.4 ug/ml; type: functional; outline: as §1
[5] = system: Human alphaherpesvirus 1; test: Antiviral activity against HSV1 in african green monkey Vero cells assessed as log reduction of virus titer at 10.1 ug/ml; type: functional; outline: as §1
[6] = Cytotoxicity against african green monkey Vero cells; type: cell-based; conditions: chlorocebus sabaeus
Outline: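 Uninfected Vero monolayers (ATCC CCL81; MEM with 10% newborn calf serum) in 25 cm2 flasks, 2.10^6 cells, four flasks per dilution, exposed to 0.05–5 mM in maintenance medium, diluted from DMSO stocks with MEM. After 96 h, morphology checked by microscopy; cells trypsinized and counted by trypan blue exclusion against untreated cultures. CC50 = concentration halving cell number.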

[7] = system: Human alphaherpesvirus 1; test: Antiviral activity against HSV1 in african green monkey Vero cells assessed as log reduction of virus titer at 5.4 ug/ml; type: functional; outline: as §1
[8] = system: Human alphaherpesvirus 1; test: Antiviral activity against HSV1 in african green monkey Vero cells assessed as log reduction of virus titer at 10.8 ug/ml; type: functional; outline: as §1
[9] = system: Human alphaherpesvirus 1; test: Antiviral activity against HSV1 in african green monkey Vero cells assessed as log reduction of virus titer at 30.5 ug/ml; type: functional; outline: as §1
[10] = system: Human alphaherpesvirus 1; test: Antiviral activity against HSV1 in african green monkey Vero cells assessed as log reduction of virus titer at 40.6 ug/ml; type: functional; outline: as §1
[11] = system: Human alphaherpesvirus 1; test: Antiviral activity against HSV1 in african green monkey Vero cells assessed as log reduction of virus titer at 20.3 ug/ml; type: functional; outline: as §1
[12] = system: Human alphaherpesvirus 1; test: Antiviral activity against HSV1 in african green monkey Vero cells assessed as log reduction of virus titer at 15 ug/ml; type: functional; outline: as §1
[13] = system: Human alphaherpesvirus 1; test: Antiviral activity against HSV1 in african green monkey Vero cells assessed as log reduction of virus titer at 10 ug/ml; type: functional; outline: as §1
[14] = system: Human alphaherpesvirus 1; test: Antiviral activity against HSV1 in african green monkey Vero cells assessed as log reduction of virus titer at 11.4 ug/ml; type: functional; outline: as §1
[15] = system: Human alphaherpesvirus 1; test: Antiviral activity against HSV1 in african green monkey Vero cells assessed as log reduction of virus titer at 5.7 ug/ml; type: functional; outline: as §1
[16] = system: Human alphaherpesvirus 1; test: Antiviral activity against HSV1 in african green monkey Vero cells assessed as log reduction of virus titer at 21.6 ug/ml; type: functional; outline: as §1
[17] = system: Human alphaherpesvirus 1; test: Antiviral activity against HSV1 in african green monkey Vero cells assessed as log reduction of virus titer at 1.4 ug/ml; type: functional; outline: as §1
[18] = system: Human alphaherpesvirus 1; test: Antiviral activity against HSV1 in african green monkey Vero cells assessed as log reduction of virus titer at 2.8 ug/ml; type: functional; outline: as §1
[19] = system: Human alphaherpesvirus 1; test: Antiviral activity against HSV1 in african green monkey Vero cells assessed as log reduction of virus titer at 32.4 ug/ml; type: functional; outline: as §1
[20] = system: Human alphaherpesvirus 1; test: Antiviral activity against HSV1 in african green monkey Vero cells assessed as log reduction of virus titer at 24.1 ug/ml; type: functional; outline: as §1
[21] = system: Human alphaherpesvirus 1; test: Antiviral activity against HSV1 in african green monkey Vero cells assessed as log reduction of virus titer at 12 ug/ml; type: functional; outline: as §1
[22] = system: Human alphaherpesvirus 1; test: Antiviral activity against HSV1 in african green monkey Vero cells assessed as log reduction of virus titer at 22.9 ug/ml; type: functional; outline: as §1
[23] = system: Human alphaherpesvirus 1; test: Antiviral activity against HSV1 in african green monkey Vero cells assessed as log reduction of virus titer at 45.7 ug/ml; type: functional; outline: as §1
[24] = system: Human alphaherpesvirus 1; test: Antiviral activity against HSV1 in african green monkey Vero cells assessed as log reduction of virus titer at 34.3 ug/ml; type: functional; outline: as §1
[25] = system: Human alphaherpesvirus 1; test: Antiviral activity against HSV1 in african green monkey Vero cells assessed as log reduction of virus titer at 36.2 ug/ml; type: functional; outline: as §1

Q: With O=c1c(O)c(-c2ccc(O)c(O)c2)oc2cc(O)cc(O)c12 [QUERCETIN] as the molecule, how does the Activity [1] read?
A: 2.3

Q: What about the Activity [2] of the same molecule?
A: 1.4

Q: And the Activity [3]?
A: 0

Q: And the Activity [4]?
A: 2

Q: And the Activity [5]?
A: 0.3

Q: And the CC50 [6]?
A: 151 µg/mL (≈ 500 µM)

Q: Which Activity [7] does the source give for O=c1cc(-c2ccccc2)oc2cc(O)cc(O)c12 [CHRYSIN] here?
A: 0.25

Q: What about the Activity [8] of the same molecule?
A: 0.5

Q: What about the Activity [9] of the same molecule?
A: 0.8

Q: What about the Activity [10] of the same molecule?
A: 1.1

Q: And the Activity [11]?
A: 0.5

Q: And the CC50 [6]?
A: 76.2 µg/mL (≈ 300 µM)

Q: Which results are given for O=c1cc(-c2ccc(O)c(O)c2)oc2cc(O)cc(O)c12 [LUTEOLIN]?
A: Activity [12]: 1.5; Activity [13]: 1; Activity [14]: 2.2; Activity [15]: 0.9; CC50 [6]: 22.9 µg/mL (≈ 80 µM)

Q: Which Activity [8] does the source give for O=c1c(O)c(-c2ccccc2)oc2cc(O)cc(O)c12 [GALANGIN] here?
A: 2.3

Q: And the Activity [16]?
A: 3.5

Q: What about the CC50 [6] of the same molecule?
A: 43.2 µg/mL (≈ 160 µM)

Q: Which results are given for O=c1cc(-c2ccc(O)cc2)oc2cc(O)cc(O)c12 [APIGENIN]?
A: Activity [17]: 0.25; Activity [18]: 0.4; Activity [19]: 1.5; Activity [16]: 1; CC50 [6]: 54 µg/mL (≈ 200 µM)

Q: Which Activity [20] does the source give for O=c1c(O)c(-c2ccc(O)cc2)oc2cc(O)cc(O)c12 [KAEMPFEROL] here?
A: 0.75

Q: And the Activity [21]?
A: 0.1

Q: What about the Activity [22] of the same molecule?
A: 1.5

Q: What about the Activity [23] of the same molecule?
A: 3.5

Q: And the Activity [24]?
A: 3.1

Q: And the Activity [25]?
A: 1.25

Q: And the CC50 [6]?
A: 91.5 µg/mL (≈ 320 µM)
